Screening results as filed in PubChem BioAssay.
PG9 binder: binds the HIV-1 gp120 antibody PG9; TR-FRET gp120-PG9 antibody binding; inhibition, % at 6.7 µM; hit rate 0.43% among 360,000; AID 624416; in the data active = inhibition above about 8.5%
rCAG RNA binder: molecules binding r(CAG) RNA repeats | r(CAG) RNA repeat, TO-PRO-1 dye displacement fluorescence | inhibition, % at 3 µM | hit rate 1.3% among 370,000 | AID 651821;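 active = inhibition above the plate cutoff, the mean of all test compounds on that plate plus 3 SD, cut at about 35% in these data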;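 also: 0% = DMSO alone and 100% = 100 µM mitoxantrone as full dye displacement; higher means more dye released from RNA so lower well fluorescence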
NR2E3 ag-1: NR2E3 (human) agonism | GST-NR2E3/biotin-RetCOR TR-FRET, 1536-well | AID 2300 | hit rate 0.12% among 320,000 | inhibition of corepressor binding, % at 4.78 µM;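 active = percent inhibition above the cutoff of mean plus 3 SD of all tested compounds, set per screening campaign, cut at about 20% in these data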;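 also: 0% = DMSO wells and 100% = biotin wells as full block of FRET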
Target sequence (Q9Y5X4 whole entry, looked up): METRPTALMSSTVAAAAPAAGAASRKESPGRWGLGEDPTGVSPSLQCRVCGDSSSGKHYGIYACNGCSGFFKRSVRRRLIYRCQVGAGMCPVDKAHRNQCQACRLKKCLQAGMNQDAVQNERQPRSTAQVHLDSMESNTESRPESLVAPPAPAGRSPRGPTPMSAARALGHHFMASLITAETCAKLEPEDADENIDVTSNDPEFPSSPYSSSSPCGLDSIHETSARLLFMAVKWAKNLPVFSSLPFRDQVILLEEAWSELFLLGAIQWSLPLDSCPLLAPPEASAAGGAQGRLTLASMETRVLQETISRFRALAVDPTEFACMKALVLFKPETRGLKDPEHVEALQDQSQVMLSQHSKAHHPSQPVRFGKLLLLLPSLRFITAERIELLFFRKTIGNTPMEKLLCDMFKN
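System: GST-tagged NR2E3 plus biotinylated RetCOR corepressor; Amount: 1.35 nM GST-tagged NR2E3 final; Dosing: single nominal compound dose of 4.8 µM; Schedule: 5 h incubation at 4 °C; Technique: TR-FRET with europium anti-GST and streptavidin-D2, 340 nm excitation; Controls: biotin wells as high control, 0.6% DMSO wells as low control.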
Rev-erbA mod: Rev-erb alpha (human) modulation; P20393; Rev-erbα–FITC-DNA binding, fluorescence polarization, 90 min; activity, % at 10 µM; hit rate 0.79% among 370,000;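 active = activity above about 14%, limit read from the data; passing the limit was not always enough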;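 also: 0% = DMSO wells with 35 nM protein and 100% = DMSO wells with 750 nM protein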
NR2E3 ag-2: agonists of human NR2E3 nuclear receptor | hit rate 0.35% among 360,000 | inhibition of corepressor binding, % at 3.98 µM | Q9Y5X4 | CHO-S Gal4-NCOR/VP16-NR2E3 two-hybrid, luciferase;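 active = inhibition above the mean of all tested compounds plus 3 SD, cut at about 70% in these data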;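 also: 0% = DMSO with NR2E3 transfected cells and 100% = cells lacking NR2E3 construct; higher means lower luciferase signal from less NR2E3 corepressor binding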
rCAG binder conf: r(CAG) RNA repeat binding, confirmation; hit rate 70% among 4,300; TO-PRO-1 dye displacement fluorescence; AID 652065; shares compounds with rCAG RNA binder; inhibition, % at 3 µM;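 active = inhibition above a per-plate cutoff, the mean inhibition of sample wells plus 3 SD, cut at about 35% in these data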;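 also: loss of TO-PRO-1 fluorescence as compound displaces dye from 1x1 AA loop RNA; 0% = DMSO only wells and 100% = 100 µM mitoxantrone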
DNA CAG counter: disrupts DNA CAG TO-PRO-1 complex, flagging rCAG hits; shares compounds with rCAG RNA binder; d(CAG) DNA oligo TO-PRO-1 dye displacement, fluorescence; inhibition, % at 3 µM; hit rate 94% among 4,300; AID 652068;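 active = inhibition above its plate's cutoff, the mean test-well inhibition plus 3 SD, cut at about 4.8% in these data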;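 also: 0% = DNA dye mix with DMSO and 100% = 100 µM mitoxantrone; hits displace the dye from DNA and so lower well fluorescence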
* hit, by the source's call. This is a sample that favours compounds with a hit; in the whole collection about 2.6% have one here.

What do the screens show for `CCCCNC(=O)C1CCCN1C(=O)Nc1ccc2c(c1)OCO2` (stereo not given)?
rCAG RNA binder: 2; Rev-erbA mod: 2

Results for O=C(CSc1ccc(-c2ccco2)nn1)c1ccc(F)cc1 ?
PG9 binder: -1; rCAG RNA binder: 37*; NR2E3 ag-1: -2; Rev-erbA mod: -7; NR2E3 ag-2: -7; rCAG binder conf: 9; DNA CAG counter: 4

What do the screens show for `O=C(CCC1CCCCC1)Nc1ccc(S(=O)(=O)Nc2nccs2)cc1`?
PG9 binder: 1; rCAG RNA binder: 53*; NR2E3 ag-1: 1; Rev-erbA mod: -2; NR2E3 ag-2: 8; rCAG binder conf: 43*; DNA CAG counter: 14*

What do the screens show for `O=C(O)c1cc(OCc2ccccc2)cc(OCc2ccccc2)c1`?
PG9 binder: 1; rCAG RNA binder: 43*; NR2E3 ag-1: 0; Rev-erbA mod: 6; NR2E3 ag-2: -17; rCAG binder conf: 40*; DNA CAG counter: 8.0*

What do the screens show for `Nc1c(C(=O)O)sc2nc(-c3ccccc3)cc(-c3ccc(Cl)cc3)c12`?
PG9 binder: 0; rCAG RNA binder: 76*; NR2E3 ag-1: -3; Rev-erbA mod: 0; NR2E3 ag-2: 37; rCAG binder conf: 71*; DNA CAG counter: 37*

What do the screens show for `Cn1cc(-c2coc3c(C(=O)NCc4cccnc4)cccc23)cn1`?
PG9 binder: -2; rCAG RNA binder: 3; Rev-erbA mod: -2; NR2E3 ag-2: -26

Results for Cc1ccc(Sc2ncccc2C(=O)NCc2cc([N+](=O)[O-])ccc2O)cc1C ?
PG9 binder: -3; rCAG RNA binder: 35*; Rev-erbA mod: -3; NR2E3 ag-2: -19; rCAG binder conf: 22; DNA CAG counter: 5.3*

Results for N=C1/C(=C/c2cccs2)C(=O)N=C2SN=C(SCc3ccccc3)N12 ?
PG9 binder: -1; rCAG RNA binder: 75*; NR2E3 ag-1: 2; Rev-erbA mod: -2; NR2E3 ag-2: -110; rCAG binder conf: 82*; DNA CAG counter: 50*

What do the screens show for `Cc1cccc(NC2=C/C(=N/S(=O)(=O)c3cccs3)c3ccccc3C2=O)c1`?
PG9 binder: -2; rCAG RNA binder: 1; NR2E3 ag-1: 0; Rev-erbA mod: -3; NR2E3 ag-2: -6

What do the screens show for `O=C(NNS(=O)(=O)c1cccc(Cl)c1)c1cc(-c2ccc(F)cc2)nc2ccccc12`?
PG9 binder: -3; rCAG RNA binder: 44*; NR2E3 ag-1: 2; Rev-erbA mod: -9; NR2E3 ag-2: -34; rCAG binder conf: 44*; DNA CAG counter: 15*

Results for CC(OC(=O)C1CC1)C(=O)Nc1ncc(Cl)cc1Cl (stereo not given) ?
PG9 binder: 0; rCAG RNA binder: -1; NR2E3 ag-1: -2; Rev-erbA mod: -1; NR2E3 ag-2: -37

How did CCCNC(=O)C[C@H]1C[C@H]2c3cc(NC(=O)Nc4ccc(F)cc4)ccc3O[C@H]2[C@@H](CO)O1 do in these assays?
PG9 binder: -2; rCAG RNA binder: 4; Rev-erbA mod: -3; NR2E3 ag-2: 5

What do the screens show for `CNc1ccc(Br)cc(C(=O)/C=C/c2cccc(OC)c2)c1=O`?
PG9 binder: -3; rCAG RNA binder: 36*; NR2E3 ag-1: 0; Rev-erbA mod: -6; NR2E3 ag-2: -30; rCAG binder conf: 37*; DNA CAG counter: 16*

Results for CC(C)C(=O)NC(NC(=S)Nc1ccc(S(N)(=O)=O)cc1)C(Cl)(Cl)Cl (stereo not given) ?
PG9 binder: -1; rCAG RNA binder: 46*; NR2E3 ag-1: 1; Rev-erbA mod: 3; NR2E3 ag-2: 0; rCAG binder conf: 4; DNA CAG counter: 2

What do the screens show for `Cc1nn(-c2ccc(F)cc2)c2nc(N)c(C#N)c(-c3ccc(O)c(O)c3)c12`?
PG9 binder: 1; rCAG RNA binder: 32; Rev-erbA mod: 5; NR2E3 ag-2: -23

How did Cc1cccc2sc(NNC(=O)c3cc(=O)c4ccccc4o3)nc12 do in these assays?
PG9 binder: -2; rCAG RNA binder: 54*; NR2E3 ag-1: 2; Rev-erbA mod: 0; NR2E3 ag-2: -121; rCAG binder conf: 78*; DNA CAG counter: 35*

Results for N#Cc1ccc(NC(=O)CSc2nc3[nH]c(=O)cc(O)c3s2)cc1 ?
PG9 binder: 0; rCAG RNA binder: 26; NR2E3 ag-1: 3; Rev-erbA mod: -3; NR2E3 ag-2: 5

What do the screens show for `Cc1c(OC(C)C(=O)O)ccc2c(-c3ccccc3)cc(=O)oc12` (stereo not given)?
PG9 binder: 0; rCAG RNA binder: 0; NR2E3 ag-1: 1; Rev-erbA mod: -4; NR2E3 ag-2: 13

What do the screens show for `CN(C)S(=O)(=O)c1ccc(Cl)c(C(=O)Nc2ccccc2[N+](=O)[O-])c1`?
PG9 binder: 0; rCAG RNA binder: -3; NR2E3 ag-1: 1; Rev-erbA mod: 0; NR2E3 ag-2: -6

How did CCn1nc([N+](=O)[O-])c(C(C#N)c2nc3cc(C(F)(F)F)ccc3s2)c(Cl)c1=O (stereo not given) do in these assays?
PG9 binder: 0; rCAG RNA binder: 94*; NR2E3 ag-1: -3; Rev-erbA mod: 7; NR2E3 ag-2: -13; rCAG binder conf: 87*; DNA CAG counter: 60*

What do the screens show for `CC(=O)NS(=O)(=O)c1ccc(N=c2ssc3c2-c2cc(C)c(C)cc2NC3(C)C)cc1`?
PG9 binder: -1; rCAG RNA binder: 75*; NR2E3 ag-1: 0; Rev-erbA mod: 7; NR2E3 ag-2: -6; rCAG binder conf: 59*; DNA CAG counter: 25*

How did O=C(Nc1cccc(S(=O)(=O)N2CCCCC2)c1)C1=NN(c2ccccc2)C(=O)CC1 do in these assays?
PG9 binder: -1; rCAG RNA binder: 11; NR2E3 ag-1: 1; Rev-erbA mod: 0; NR2E3 ag-2: -19

Results for COc1ccccc1NC(=O)NNC(=O)c1ccncc1 ?
PG9 binder: 1; rCAG RNA binder: 0; Rev-erbA mod: -6; NR2E3 ag-2: -11

What do the screens show for `O=S(=O)(Nc1ccc(Br)cc1)c1cccc(NS(=O)(=O)c2cccs2)c1`?
PG9 binder: -1; rCAG RNA binder: 37*; Rev-erbA mod: -2; NR2E3 ag-2: 13; rCAG binder conf: 29; DNA CAG counter: 6.9*

Results for Cc1ccc(C)n1/N=C1/NC(=O)CS1 ?
PG9 binder: 0; rCAG RNA binder: 36*; NR2E3 ag-1: 3; Rev-erbA mod: -3; NR2E3 ag-2: -60; rCAG binder conf: 20; DNA CAG counter: 9.9*
